{
  "source": "paper PMC7311273",
  "about": "(Nuclear medicine and biology, 2020)",
  "key": {"[1]": {"conditions": "normal CD-1 IGS male mice, 60 min; cited from earlier work"}, "[2]": {"experiment": "Normal organ dosimetry from whole body PET and urine collection, OLINDA/EXM", "assay_type": "in vivo, human", "summary_of_the_method": "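Eight men received up to ~232 MBq IV. Six top-of-skull to mid-thigh PET scans (10 beds × 90 s) started ~1, 20, 40, 60, 120 and 150 min. Two low-dose CTs gave attenuation correction. Urine from voids after scans 4 and 6 was gamma-counted. Organ activities came from PET images; cortical bone from femur shaft density × 2130 cm3. Time-activity curves fitted mono/bi-exponentially or by Riemann sum.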"}, "[3]": {"experiment": "Subject tolerability to radiotracer administration", "assay_type": "in vivo, human"}, "[4]": {"system": "prostate cancer osseous metastases", "assay_type": "in vivo, human", "summary_of_the_method": "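Tracer given IV to men with prostate cancer and known or suspected bone metastases. 60-min dynamic PET from injection over a known or suspected lesion site, then skull-base to mid-thigh PET/CT at ~90 and 180 min. SUVpeak from 1 cm spheres on lesions, blood pool and normal bone. List-mode data subsampled to emulate lower activities (10 replicates, TOF OSEM, 4-mm voxels). Lesion SNR = Lmax/Lmax SD, decay-corrected.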"}, "[5]": {"conditions": "competition with equimolar amounts of ligands with gallium, cited from earlier work"}, "[6]": {"conditions": "8 male humans, Standard Adult Male phantom"}, "[7]": {"conditions": "injected activity of 166.5 MBq (4.5 mCi)"}},
  "note": "“And” between values parts separate entries of the source, which are not always exact repeats. Equal values may be shown once. “Also recorded” adds a separate entry of the source.",
  "data": [
    {"compound": "O=C(O)CN1CCN(CC(=O)O)CCN(CC(=O)NC(P(=O)(O)O)P(=O)(O)O)CCN(CC(=O)O)CC1.[68Ga]", "note": "[[^68Ga]Ga-BPAMD, reference compound]", "values": [
      {"measurement": "bone uptake (retention)", "setting": "[1]", "result": 9.2, "unit": "% injected activity/g"}
    ]},
    {"compound": "[^68Ga]Ga-3-(3-(((carboxymethyl)(2-((carboxymethyl)(5-(3-((diphosphonomethyl)amino)-3-oxopropyl)-2-hydroxybenzyl)amino)ethyl)amino)methyl)-4-hydroxyphenyl)propanoic acid [[^68Ga]Ga-P15-041]", "values": [
      {"measurement": "Effective dose equivalent, Mean", "setting": "[2]; [6]", "result": "2.31E-02", "unit": "mSv/MBq"},
      {"measurement": "Effective dose, Mean", "setting": "[2]; [6]", "result": "0.0173 ± 0.0036 mSv/MBq and 1.73E-02 mSv/MBq"},
      {"measurement": "absorbed dose estimate, Adrenals, Mean", "setting": "[2]; [6]", "result": "1.02E-02", "unit": "mSv/MBq"},
      {"measurement": "absorbed dose estimate, Brain, Mean", "setting": "[2]; [6]", "result": "3.57E-03", "unit": "mSv/MBq"},
      {"measurement": "absorbed dose estimate, Breasts, Mean", "setting": "[2]; [6]", "result": "8.07E-03", "unit": "mSv/MBq"},
      {"measurement": "absorbed dose estimate, Gallbladder wall, Mean", "setting": "[2]; [6]", "result": "1.03E-02", "unit": "mSv/MBq"},
      {"measurement": "absorbed dose estimate, Heart Wall, Mean", "setting": "[2]; [6]", "result": "1.98E-02", "unit": "mSv/MBq"},
      {"measurement": "absorbed dose estimate, Kidneys, Mean", "setting": "[2]; [6]", "result": "4.93E-02", "unit": "mSv/MBq"},
      {"measurement": "absorbed dose estimate, Liver, Mean", "setting": "[2]; [6]", "result": "8.16E-03", "unit": "mSv/MBq"},
      {"measurement": "absorbed dose estimate, Lower large intestine wall, Mean", "setting": "[2]; [6]", "result": "1.29E-02", "unit": "mSv/MBq"},
      {"measurement": "absorbed dose estimate, Lungs, Mean", "setting": "[2]; [6]", "result": "1.73E-02", "unit": "mSv/MBq"},
      {"measurement": "absorbed dose estimate, Muscle, Mean", "setting": "[2]; [6]", "result": "9.19E-03", "unit": "mSv/MBq"},
      {"measurement": "absorbed dose estimate, Osteogenic cells, Mean", "setting": "[2]; [6]", "result": "2.63E-02", "unit": "mSv/MBq"},
      {"measurement": "absorbed dose estimate, Ovaries, Mean", "setting": "[2]; [6]", "result": "1.16E-02", "unit": "mSv/MBq"},
      {"measurement": "absorbed dose estimate, Pancreas, Mean", "setting": "[2]; [6]", "result": "1.03E-02", "unit": "mSv/MBq"},
      {"measurement": "absorbed dose estimate, Red Marrow, Mean", "setting": "[2]; [6]", "result": "8.04E-03", "unit": "mSv/MBq"},
      {"measurement": "absorbed dose estimate, Skin, Mean", "setting": "[2]; [6]", "result": "7.85E-03", "unit": "mSv/MBq"},
      {"measurement": "absorbed dose estimate, Small intestine, Mean", "setting": "[2]; [6]", "result": "2.41E-02", "unit": "mSv/MBq"},
      {"measurement": "absorbed dose estimate, Spleen, Mean", "setting": "[2]; [6]", "result": "1.17E-02", "unit": "mSv/MBq"},
      {"measurement": "absorbed dose estimate, Stomach wall, Mean", "setting": "[2]; [6]", "result": "9.77E-03", "unit": "mSv/MBq"},
      {"measurement": "absorbed dose estimate, Testes, Mean", "setting": "[2]; [6]", "result": "9.57E-03", "unit": "mSv/MBq"},
      {"measurement": "absorbed dose estimate, Thymus, Mean", "setting": "[2]; [6]", "result": "9.26E-03", "unit": "mSv/MBq"},
      {"measurement": "absorbed dose estimate, Thyroid, Mean", "setting": "[2]; [6]", "result": "8.92E-03", "unit": "mSv/MBq"},
      {"measurement": "absorbed dose estimate, Total Body, Mean", "setting": "[2]; [6]", "result": "1.07E-02", "unit": "mSv/MBq"},
      {"measurement": "absorbed dose estimate, Upper large intestine wall, Mean", "setting": "[2]; [6]", "result": "1.97E-02", "unit": "mSv/MBq"},
      {"measurement": "absorbed dose estimate, Uterus, Mean", "setting": "[2]; [6]", "result": "1.33E-02", "unit": "mSv/MBq"},
      {"measurement": "absorbed dose estimate, Urinary bladder wall, Mean", "setting": "[2]; 8 male humans, Standard Adult Male phantom, highest individual organ dose", "result": "0.135 mSv/MBq and 1.35E-01 mSv/MBq"},
      {"measurement": "absorbed dose to the kidneys", "setting": "[2]; [7]", "result": 8.2, "unit": "mSv"},
      {"measurement": "absorbed dose to the urinary bladder wall", "setting": "[2]; [7]", "result": 22.5, "unit": "mSv"},
      {"measurement": "effective dose", "setting": "[2]; [7]", "result": 2.9, "unit": "mSv"},
      {"measurement": "changes in vital signs before and after injection", "setting": "[3]; 13 subjects", "result": "No clinically significant changes"},
      {"measurement": "tolerability / adverse events", "setting": "[3]; administered to 13 subjects (12 completed protocol)", "result": "well-tolerated with no reports of serious adverse events"},
      {"measurement": "uptake in bone lesions", "setting": "[4]; PET/CT, patients with prostate cancer bone metastases", "result": "accumulated in known bone lesions; also recorded: lesion uptake consistently above background"},
      {"measurement": "activity concentrations in blood and normal bone", "setting": "[4]; dynamic cohort, n=4, compared to sites of osseous metastasis", "result": "low compared to sites of osseous metastasis"},
      {"measurement": "clearance from blood and soft tissue", "setting": "[4]; human PET", "result": "cleared rapidly from blood and soft tissue"},
      {"measurement": "bone uptake (retention)", "setting": "[1]", "result": 23.5, "unit": "% injected activity/g"}
    ]},
    {"compound": "O=C(O)CN(CCN(CC(=O)O)Cc1ccccc1O)Cc1ccccc1O", "note": "[HBED, N, N’-bis(2-hydroxybenzyl)ethylenediamine-N,N’-diacetic acid]", "values": [
      {"measurement": "out complexes DOTA by", "setting": "[5]; versus DOTA", "result": 99, "unit": "%"},
      {"measurement": "out complexes NOTA by", "setting": "[5]; versus NOTA", "result": 43, "unit": "%"}
    ]}
  ]
}
